Assay results reported in ChEMBL document CHEMBL4014341, “Discovery of a Human Neuromedin U Receptor 1-Selective Hexapeptide Agonist with Enhanced Serum Stability” (J Med Chem, 2017).
Active and inactive are the calls of the source. The rule behind the calls is not given here. Square brackets hold non-standard residues; d marks the D form. Peptide text beside a SMILES is read from it. * marks the point of attachment. Phe(4-NO2) = N[C@@H](Cc1ccc([N+](=O)[O-])cc1)C(=O)O; Phe(4-CF3) = N[C@@H](Cc1ccc(C(F)(F)F)cc1)C(=O)O; Phe(4-Br) = N[C@@H](Cc1ccc(Br)cc1)C(=O)O; Phe(4-CN) = N#Cc1ccc(C[C@H](N)C(=O)O)cc1; Phe(4-Cl) = N[C@@H](Cc1ccc(Cl)cc1)C(=O)O; αMeW = C[C@](N)(Cc1c[nH]c2ccccc12)C(=O)O; Phe(3-F) = N[C@@H](Cc1cccc(F)c1)C(=O)O; Phe(4-F) = N[C@@H](Cc1ccc(F)cc1)C(=O)O; Phe(2-F) = N[C@@H](Cc1ccccc1F)C(=O)O; Acetyl(2-thienyl) = O=C(Cc1cccs1)*

Columns and labels:
[1] = biological target: T1, Neuromedin-U receptor 1 (Homo sapiens) (UniProt Q9HB89); assay: Agonist activity at human NMUR1 expressed in CHO cells assessed as induction of Ca2+ flux at 0.1 to 10 nM after 18 hrs by Fluo-4 AM dye based FLIPR assay relative to NMU; assay type: functional, cell-based
T1 sequence (whole entry): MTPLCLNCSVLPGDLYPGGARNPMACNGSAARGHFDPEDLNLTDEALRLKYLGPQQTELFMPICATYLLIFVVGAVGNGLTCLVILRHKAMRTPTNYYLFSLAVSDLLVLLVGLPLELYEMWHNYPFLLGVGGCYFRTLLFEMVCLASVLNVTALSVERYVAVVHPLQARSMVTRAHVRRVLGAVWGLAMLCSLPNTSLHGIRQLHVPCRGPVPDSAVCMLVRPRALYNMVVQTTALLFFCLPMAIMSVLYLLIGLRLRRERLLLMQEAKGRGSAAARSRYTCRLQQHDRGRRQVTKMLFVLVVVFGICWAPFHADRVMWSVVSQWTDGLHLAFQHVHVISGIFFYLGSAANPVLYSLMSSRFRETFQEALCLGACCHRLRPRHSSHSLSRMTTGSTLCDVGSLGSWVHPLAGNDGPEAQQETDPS
Summary of the method: (§1)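 Human NMUR1 or NMUR2 stably expressed in CHO cells was assayed by Fluo-4 AM (4 μM, 40 min) FLIPR calcium flux, with cells seeded 18 h before. Peptides were tested at single concentrations of 0.1, 10 or 100 nM. Maximal response is expressed as % of hNMU at 1000 nM (=100%).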

[2] = biological target: Neuromedin-U receptor 2 (Homo sapiens) (UniProt Q9GZQ4); assay: Agonist activity at human NMUR2 expressed in CHO cells assessed as induction of Ca2+ flux at 0.1 to 10 nM after 18 hrs by Fluo-4 AM dye based FLIPR assay relative to NMU; assay type: functional, cell-based; summary of the method: as §1
[3] = biological target: Neuromedin-U receptor 2 (Homo sapiens) (UniProt Q9GZQ4); assay: Agonist activity at human NMUR2 expressed in CHO cells assessed as induction of Ca2+ flux at 10 nM after 18 hrs by Fluo-4 AM dye based FLIPR assay relative to NMU; assay type: functional, cell-based; summary of the method: as §1
[4] = biological target: T1, Neuromedin-U receptor 1 (Homo sapiens); assay: Agonist activity at human NMUR1 expressed in CHO cells assessed as induction of Ca2+ flux at 0.1 nM after 18 hrs by Fluo-4 AM dye based FLIPR assay relative to NMU; assay type: functional, cell-based; summary of the method: as §1
[5] = AUC in Wistar rat at 1 mg, iv up to 240 mins by LC/MS analysis; assay type: ADME, organism-based; parameters: dose 1 mg, time < 4 hr, route intravenous; details: in vivo
[6] = MRT in Wistar rat at 1 mg, iv by LC/MS analysis; assay type: ADME, organism-based; details: in vivo
[7] = Clearance in Wistar rat at 1 mg, iv up to 240 mins by LC/MS analysis; assay type: ADME, organism-based; details: in vivo
Prothrombin = Prothrombin (Homo sapiens, UniProt P00734); assay: Drug metabolism in human serum treated with (S)-2-((S)-1-((S)-2-((S)-2-((S)-3-(1H-indol-3-yl)-2-(2-(thiophen-2-yl)acetamido)propanamido)-3-(1H-indol-3-yl)-2-methylpropanamido)-5-guanidinopentanoyl)pyrrolidine-2-carboxamido)-5-guanidinopentanoic acid assessed as thrombin-mediated metabolite formation at 1 mM after 120 mins by RP-HPLC analysis; assay type: ADME; details: 2 h, 1000 µM
[8] = biological target: Neuromedin-U receptor 2 (Homo sapiens) (UniProt Q9GZQ4); assay: Agonist activity at human NMUR2 expressed in CHO cells assessed as induction of Ca2+ flux at 0.1 uM after 18 hrs by Fluo-4 AM dye based FLIPR assay relative to NMU; assay type: functional, cell-based; summary of the method: as §1
Rattus norvegicus = species: Rattus norvegicus; assay: Stability in rat serum at 1 mM at 120 mins by RP-HPLC/MS analysis

Sequence of Neuromedin-U receptor 2 (Homo sapiens) (Q9GZQ4 whole entry): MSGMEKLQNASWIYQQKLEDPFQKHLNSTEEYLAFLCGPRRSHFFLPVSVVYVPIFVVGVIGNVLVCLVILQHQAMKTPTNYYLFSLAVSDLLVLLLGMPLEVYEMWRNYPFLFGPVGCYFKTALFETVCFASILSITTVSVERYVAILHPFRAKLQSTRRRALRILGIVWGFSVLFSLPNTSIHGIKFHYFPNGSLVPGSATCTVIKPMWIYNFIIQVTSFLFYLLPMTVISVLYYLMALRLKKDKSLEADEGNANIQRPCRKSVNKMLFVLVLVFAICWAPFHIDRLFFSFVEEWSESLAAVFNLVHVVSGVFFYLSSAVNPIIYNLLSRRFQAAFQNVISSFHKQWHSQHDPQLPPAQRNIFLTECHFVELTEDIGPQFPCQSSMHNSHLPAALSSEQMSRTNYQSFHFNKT

Compound	Activity [1]	Activity [2]	Activity [3]	also measured
N=C(N)NCCC[C@H](NC(=O)[C@@H]1CCCN1C(=O)[C@H](CCCNC(=N)N)NC(=O)[C@H](Cc1ccccc1F)NC(=O)[C@H](Cc1c[nH]c2ccccc12)NC(=O)Cc1cccs1)C(=O)N[C@@H](CC(N)=O)C(N)=O ({Acetyl(2-thienyl)}-W[Phe(2-F)]RPRN-NH2)	Active	Active		
N=C(N)NCCC[C@H](NC(=O)[C@@H]1CCCN1C(=O)[C@H](CCCNC(=N)N)NC(=O)[C@H](Cc1cccc(F)c1)NC(=O)[C@H](Cc1c[nH]c2ccccc12)NC(=O)Cc1cccs1)C(=O)N[C@@H](CC(N)=O)C(N)=O ({Acetyl(2-thienyl)}-W[Phe(3-F)]RPRN-NH2)	Active	Active		
N=C(N)NCCC[C@H](NC(=O)[C@@H]1CCCN1C(=O)[C@H](CCCNC(=N)N)NC(=O)[C@H](Cc1ccc(Br)cc1)NC(=O)[C@H](Cc1c[nH]c2ccccc12)NC(=O)Cc1cccs1)C(=O)N[C@@H](CC(N)=O)C(N)=O ({Acetyl(2-thienyl)}-W[Phe(4-Br)]RPRN-NH2)			inactive	
N=C(N)NCCC[C@H](NC(=O)[C@@H]1CCCN1C(=O)[C@H](CCCNC(=N)N)NC(=O)[C@H](Cc1ccc(C(F)(F)F)cc1)NC(=O)[C@H](Cc1c[nH]c2ccccc12)NC(=O)Cc1cccs1)C(=O)N[C@@H](CC(N)=O)C(N)=O ({Acetyl(2-thienyl)}-W[Phe(4-CF3)]RPRN-NH2)			inactive	Activity [4]: Active
N#Cc1ccc(C[C@H](NC(=O)[C@H](Cc2c[nH]c3ccccc23)NC(=O)Cc2cccs2)C(=O)N[C@@H](CCCNC(=N)N)C(=O)N2CCC[C@H]2C(=O)N[C@@H](CCCNC(=N)N)C(=O)N[C@@H](CC(N)=O)C(N)=O)cc1 ({Acetyl(2-thienyl)}-W[Phe(4-CN)]RPRN-NH2)			inactive	
N=C(N)NCCC[C@H](NC(=O)[C@@H]1CCCN1C(=O)[C@H](CCCNC(=N)N)NC(=O)[C@H](Cc1ccc(Cl)cc1)NC(=O)[C@H](Cc1c[nH]c2ccccc12)NC(=O)Cc1cccs1)C(=O)N[C@@H](CC(N)=O)C(N)=O ({Acetyl(2-thienyl)}-W[Phe(4-Cl)]RPRN-NH2)			Active	
N=C(N)NCCC[C@H](NC(=O)[C@@H]1CCCN1C(=O)[C@H](CCCNC(=N)N)NC(=O)[C@H](Cc1ccc(F)cc1)NC(=O)[C@H](Cc1c[nH]c2ccccc12)NC(=O)Cc1cccs1)C(=O)N[C@@H](CC(N)=O)C(N)=O ({Acetyl(2-thienyl)}-W[Phe(4-F)]RPRN-NH2)	Active	Active		AUC at 4 h [5]: 5300 ng·h/mL; MRT [6]: 11.5 min; clearance [7]: 3.19 mL/min
N=C(N)NCCC[C@H](NC(=O)[C@@H]1CCCN1C(=O)[C@H](CCCNC(=N)N)NC(=O)[C@H](Cc1ccc([N+](=O)[O-])cc1)NC(=O)[C@H](Cc1c[nH]c2ccccc12)NC(=O)Cc1cccs1)C(=O)N[C@@H](CC(N)=O)C(N)=O ({Acetyl(2-thienyl)}-W[Phe(4-NO2)]RPRN-NH2)			inactive	
C[C@@](Cc1c[nH]c2ccccc12)(NC(=O)[C@H](Cc1c[nH]c2ccccc12)NC(=O)Cc1cccs1)C(=O)N[C@@H](CCCNC(=N)N)C(=O)N1CCC[C@H]1C(=O)N[C@@H](CCCNC(=N)N)C(=O)O ({Acetyl(2-thienyl)}-W[αMeW]RPR-OH)	Active			Drug metabolism (Prothrombin): Metabolite_Detected; Activity [8]: inactive; remaining at 2 h, 1000 µM (Rattus norvegicus): 101%
